Source: PubChem (Broad Institute)
ERp5 inh = blocks human ERp5 reductase activity on insulin | Q15084 | ERp5 insulin aggregation, absorbance 650 nm, 90 min | inhibition, % at 9.99 µM | 350,000 compounds, 0.05% hits | AID 651711;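 active = mean replicate inhibition above about 25%, with every replicate also reaching it, limit read from the data, passing the limit was not always enough; inconclusive = only one of those two criteria met; inactive = neither criterion met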
C2C12 statin = protects C2C12 myotubes from simvastatin toxicity; AID 602340; 330,000 compounds, 0.78% hits; rescue of ATP level, % at 7.49 µM; ATP luminescence, 48 h; scaled: DMSO 0, geranylgeraniol control 100;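 active = mean ATP rescue above about 67%, or every replicate alone reaching that limit, limit read from the data, passing the limit was not always enough; inconclusive = no clear call, values can overlap the other calls; inactive = mean under the limit and some replicate under it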;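 note: myotubes were challenged with 10 µM simvastatin during compound exposure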
PDI inh = blocks human protein disulfide isomerase activity; P07237; PDI insulin aggregation turbidity, A650, 90 min; inhibition, % at 10 µM; 350,000 compounds, 0.052% hits; AID 588391;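 active = mean inhibition across replicates of 30% or more, whatever share of single replicates reach that level; inconclusive = mean inhibition below 30% while every single replicate reaches 30%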
Target sequence (P07237 whole entry, looked up): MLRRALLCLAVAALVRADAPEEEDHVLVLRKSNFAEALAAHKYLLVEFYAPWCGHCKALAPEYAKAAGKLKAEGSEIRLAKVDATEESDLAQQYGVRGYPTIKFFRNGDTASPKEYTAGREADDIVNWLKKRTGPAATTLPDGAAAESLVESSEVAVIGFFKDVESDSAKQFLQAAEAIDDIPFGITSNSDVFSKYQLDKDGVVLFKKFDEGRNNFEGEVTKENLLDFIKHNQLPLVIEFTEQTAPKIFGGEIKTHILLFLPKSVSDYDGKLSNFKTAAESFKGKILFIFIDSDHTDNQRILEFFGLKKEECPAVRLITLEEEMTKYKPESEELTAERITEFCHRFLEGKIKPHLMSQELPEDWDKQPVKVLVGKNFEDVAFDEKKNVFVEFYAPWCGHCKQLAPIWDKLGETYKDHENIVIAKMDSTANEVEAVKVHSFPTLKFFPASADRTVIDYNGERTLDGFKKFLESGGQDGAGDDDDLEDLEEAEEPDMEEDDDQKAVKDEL
F508del corr = CFTR F508del correction in bronchial cells; CFBE cells, YFP halide quenching; stimulated with forskolin plus potentiator P3; % fluorescence drop versus neutral controls; activity (quench increase), % at 7.58 µM; 350,000 compounds, 0.36% hits;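 active = mean added fluorescence quench of at least 8% versus neutral control, with both replicates also reaching 8%; inconclusive = only one of the mean or replicate conditions met; inactive = mean below 8% and not both replicates reaching 8%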;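 note: cells transiently co-express mutant CFTR-F508del with the halide-sensitive YFP; corrector assay measuring rescue of mutant channel to the surface after 24 h compound exposure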
Cneo AK release = Cryptococcus neoformans lysis via adenylate kinase release; C. neoformans lysis, adenylate kinase release luminescence, 4 h; normalised: neutral wells 0, clomiphene wells 100; lysis activity, % at 15 µM; 360,000 compounds, 0.2% hits;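 active = mean lysis activity across replicates of at least 80%, whatever share of replicates individually reach that level; inactive = mean lysis activity below 80%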
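Material – Cryptococcus neoformans yeast cells · Quantity – 5 × 10^6 yeast cells/mL · Buffer or medium – YPD medium · Compound – single dose · Timing – 4 h static compound exposure, 37 °C, read 1 h post-reagent · Signal – adenylate kinase release luminescence · Read-out basis – lysis from increased AK signal · Benchmarks – Clomiphene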
DENV2 CPE = protects cells from dengue virus 2 cytopathic effect; AID 651640; DENV2-infected cells, cytopathic effect rescue, plate reader; CPE inhibition, % at 9.99 µM; 350,000 compounds, 1.7% hits; in the data active = CPE inhibition above about 20%, passing the limit was not always enough; inconclusive = no clear call, values can overlap the other calls; tested in BHK-21 cells
Numbers stand for hits; – = inactive; ? = inconclusive; · = no result given; ! = a repeat was not active. An excerpt weighted towards active compounds, which were near 2.3% of everything screened.

SMILES	ERp5 inh	C2C12 statin	PDI inh	F508del corr	Cneo AK release	DENV2 CPE
COc1ccc(C)cc1NC(=O)C1CCCN1C(=O)OCc1ccccc1 (stereo not given)	·	132	–	·	–	·
Cn1ccc2c(-c3ccc(C(C)(C)C)cc3)cc3c(c21)C1CCC3C1 (stereo not given)	–	–	·	–	–	21
COCC#Cc1ccc2c(c1)O[C@H](CN(C)Cc1ccccc1)[C@H](C)CN([C@H](C)CO)S2(=O)=O	–	–	·	–	–	–
CCn1ncc(N(C)N)c(Cl)c1=O	–	89	–	–	–	–
COc1ccc2nc(SCC(=O)NCc3ccc(F)cc3)[nH]c2c1	–	–	–	–	–	–
CC(C)CNC(=O)C(=O)Nc1ccc2c(c1)N(S(=O)(=O)c1cccs1)CCC2	–	–	–	–	·	–
Cc1ccc(-n2c(SCC(=O)N3CCOCC3)nc(O)cc2=O)cc1	–	–	–	–	–	69
COc1ccccc1CN1CC(C(=O)NCc2nccn2C)CCC1=O (stereo not given)	–	–	–	–	–	31
C[C@@H]1CN([C@H](C)CO)C(=O)Cc2cc(NS(=O)(=O)c3ccc(F)cc3)ccc2O[C@@H]1CN(C)S(C)(=O)=O	–	–	·	–	–	31
C[C@H]1CCCCO[C@@H](CN(C)C(=O)Nc2ccc(F)cc2)[C@@H](C)CN([C@@H](C)CO)C(=O)c2cc(NS(=O)(=O)c3cccs3)ccc2O1	–	–	·	–	–	–
CCOC(=O)C1=CN(Cc2cccc(-c3cccnc3)c2)S(=O)(=O)N(C)C1C (stereo not given)	–	–	–	–	–	–
C[C@@H]1CCCCO[C@H](CN(C)S(=O)(=O)c2cn(C)cn2)[C@H](C)CN([C@@H](C)CO)C(=O)c2cc(NC(=O)CCC(F)(F)F)ccc2O1	–	–	·	–	–	–
C[C@H]1CN([C@@H](C)CO)C(=O)c2cc(NC(=O)C3CC3)ccc2O[C@H]1CN(C)S(=O)(=O)c1cccs1	–	–	·	–	–	36
Cc1ccc(C2CC2c2n[nH]c(=S)n2-c2ccc(C)cc2)cc1 (stereo not given)	–	118	–	–	–	–
C[C@@H]1CN([C@@H](C)CO)C(=O)c2cc(NC(=O)Cc3cn(C)c4ccccc34)ccc2O[C@H]1CN(C)C(=O)Nc1ccccc1	–	–	·	–	–	35
CN(C)C(=O)[C@@H]1[C@@H](CO)[C@@H]2Cn3c(ccc(/C=C/c4ccccc4)c3=O)[C@@H]2N1CC1CC1	–	·	·	–	·	–
Cc1ccccc1-c1ccccc1[C@H]1[C@@H](C#N)N(C(=O)c2ccccc2)[C@H]1CO	–	·	·	–	·	–
C[C@H](CO)N1C[C@H](C)[C@H](CN(C)CC2CC2)Oc2ccc(NS(=O)(=O)c3cn(C)cn3)cc2C1=O	–	–	·	–	–	–
C[C@@H](NC(=O)C[C@H]1C=C[C@H](NC(=O)C2CC2)[C@H](CO)O1)c1ccccc1	–	–	·	–	–	–
C[C@@H]1CN([C@H](C)CO)C(=O)c2cc(NC(=O)C3CCCCC3)ccc2O[C@@H]1CN(C)S(C)(=O)=O	–	–	·	–	–	24
CN(C)CC(=O)N1[C@H](C#N)[C@H](c2ccc(-c3ccc(C(=O)N(C)C)cc3)cc2)[C@H]1CO	–	–	·	–	–	37
O=C(Nc1ccc2nc3n(c(=O)c2c1)CCCC3)c1ccccc1F	–	–	–	–	–	39
CCn1c2ccccc2c2cc(NC(=O)COC(=O)c3cc(OC)c(OC)cc3OC)ccc21	–	·	–	–	–	41
CCC(=O)N1CCCCN2[C@H](C1)[C@@H](c1ccc(C#Cc3cccnc3)cc1)[C@@H]2CO	–	–	·	–	–	23.7
CN1c2ccc(-c3ccc(F)cc3)cc2[C@H]2[C@H](CCN2S(=O)(=O)c2cccc(F)c2)[C@H]1CO	–	–	·	16.2	103.6	–
SMILES	ERp5 inh	C2C12 statin	PDI inh	F508del corr	Cneo AK release	DENV2 CPE
O=C(c1ccc2c(c1)OCO2)N1CC(=O)N2[C@H](CO)[C@H](c3ccc(-c4ccccc4)cc3)[C@@H]2C1	–	·	·	–	·	49
CCC(=O)N1C[C@H](C)[C@@H](OC)CN(C)C(=O)c2ccc(NC(=O)NC(C)C)cc2OC[C@@H]1C	–	·	·	–	·	–
CN(C)C(=O)C[C@H]1C[C@@H]2c3cc(NS(C)(=O)=O)ccc3O[C@@H]2[C@H](CO)O1	–	–	·	–	–	–
CC(=O)N1[C@H](CO)[C@H]2c3ccccc3N(C(=O)c3ccccc3)C[C@H]21	–	–	·	–	–	–
CC(C)NC(=O)Nc1ccc2c(c1)C(=O)N([C@@H](C)CO)C[C@@H](C)[C@@H](CN(C)C(=O)NC1CCCCC1)OCCCC[C@H](C)O2	–	·	·	–	92	–
O=C(Nc1ccc2nc3n(c(=O)c2c1)CCCCC3)c1c(F)ccc([N+](=O)[O-])c1F	–	204	–	–	–	–
Cc1ccc(S(=O)(=O)N(C)C[C@H]2Oc3ncc(-c4ccncc4)cc3C(=O)N([C@@H](C)CO)C[C@@H]2C)cc1	–	–	·	–	–	–
CCCn1c(CN2CCN(C(=O)OCC)CC2)nc2cc(NC(=O)CC)ccc21	–	–	–	8.6	–	–
CCC(=O)N1CC[C@@H]2[C@H](CO)Nc3ccc(C#Cc4ccccc4)cc3[C@@H]21	–	–	·	–	–	?
CC(=O)N(C)C[C@@H]1Oc2ncc(C#CC(C)(C)O)cc2C(=O)N([C@@H](C)CO)C[C@@H]1C	–	–	·	–	–	–
COc1ccccc1CNC(=O)C[C@@H]1C=C[C@@H](NC(=O)CN(C)C)[C@H](CO)O1	·	–	·	–	·	·
CC1CCCCC1Nc1nc2ccc(Cl)cc2n2cnnc12 (stereo not given)	–	98	–	–	–	–
C[C@@H]1CCCCO[C@H](CN(C)C)[C@H](C)CN([C@H](C)CO)C(=O)c2cc(NS(=O)(=O)c3ccccc3)ccc2O1	·	–	·	–	·	·
O=C(C[C@@H]1CC[C@@H]2[C@H](COC[C@H](O)CN2Cc2cccc(Cl)c2)O1)Nc1nccs1	–	–	·	–	–	–
Cc1noc(C)c1NC(=O)N(C)C[C@@H]1OCCCC[C@@H](C)Oc2ccc(N(C)C)cc2C(=O)N([C@H](C)CO)C[C@@H]1C	·	–	·	–	·	·
Cc1c(-n2cc(C(=O)c3cc(Br)ccc3O)cc(C#N)c2=O)c(=O)n(-c2ccccc2)n1C	·	–	35.2	·	–	·
CC(=O)/C(C#N)=C1\NC(=O)C(Cc2ccccc2C)S1 (stereo not given)	–	·	–	11	–	?
CCCN1[C@H](C(=O)N(C)C)[C@@H](CO)[C@@H]2Cn3c(ccc(/C=C/c4ccccc4)c3=O)[C@@H]21	–	–	·	·	–	55.6
O=S(=O)(c1ccccc1)N1CC2(C1)[C@@H](c1ccccc1)[C@@H](CO)N2CC1CCCC1	–	·	·	–	·	27
